Laboratory results taken from ChEMBL document CHEMBL1153139, “CD4 mimics targeting the mechanism of HIV entry” (Bioorg Med Chem Lett, 2010).
Active and inactive are the calls of the source. No cut-off for these calls is given here.

Legend:
[1] = system: Human immunodeficiency virus 1; experiment: Antiviral activity against HIV1 89.6 laboratory isolate assessed as inhibition of virus-induced cytopathogenicity by MTT assay; assay type: functional, organism-based; conditions: Human immunodeficiency virus 1, isolate 89.6
Summary of the method: (§1)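 Infection of PM1/CCR5 cells; tropism/subtype of each strain: IIIB X4 Sub B, 89.6 dual Sub B, KYAG and fTOI R5 Sub B (primary isolates). Viability read by MTT. […] Means of at least three experiments; tested up to 100 uM.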

[2] = Cytotoxicity against mock-infected CCR5 expressing human PM1 cells by MTT assay; assay type: cell-based
[3] = system: Human immunodeficiency virus 1; experiment: Antiviral activity against HIV1 3B laboratory isolate assessed as inhibition of virus-induced cytopathogenicity by MTT assay; assay type: functional, organism-based; conditions: Human immunodeficiency virus 1, 3B; summary of the method: as §1
[4] = system: Human immunodeficiency virus 1; experiment: Antiviral activity against HIV1 KYAG primary isolate assessed as inhibition of virus-induced cytopathogenicity by MTT assay; assay type: functional, organism-based; conditions: Human immunodeficiency virus 1, KYAG; summary of the method: as §1
[5] = Inhibition of HIV1 gp120 binding to CD4; design: species or system Human immunodeficiency virus 1
[6] = system: Human immunodeficiency virus 1; experiment: Antiviral activity against HIV1 fTOI primary isolate assessed as inhibition of virus-induced cytopathogenicity by MTT assay; assay type: functional, organism-based; conditions: Human immunodeficiency virus 1, fTOI; summary of the method: as §1
PM1 = experiment: Inhibition of gp120 binding to CD4 in HIV1 JR-FL infected human PM1 cells assessed as binding of anti-envelope CD4-induced monoclonal antibody 4C11 to envelope expressing cell surface at 100 uM pretreated 15 mins before 4C11 addition by FACS analysis; assay type: cell-based; conditions: Human immunodeficiency virus 1
Summary of the method: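 PM1 cells chronically infected with JR-FL (R5, Sub B) preincubated 15 min with compound at 100 uM (sCD4 11 nM as reference), then anti-HIV-1 mAb 4C11 at 4 °C for 15 min. After PBS wash, stained with FITC goat anti-human IgG; flow cytometry on gated PM1 cells, anti-CD19 control antibody; read as 4C11 mean fluorescence intensity. Minimum two independent experiments.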

| SMILES | IC50 [1] [µM] | CC50 [2] [µM] | IC50 [3] [µM] | IC50 [4] [µM] | Kd [5] [µM] | IC50 [6] [µM] | Activity (PM1) |
| --- | --- | --- | --- | --- | --- | --- | --- |
| COc1ccc(NC(=O)C(=O)NC2CC(C)(C)NC(C)(C)C2)cc1 | > 100 | 340 | > 100 | > 100 |  |  |  |
| CC1(C)CC(NC(=O)C(=O)Nc2ccc([N+](=O)[O-])cc2)CC(C)(C)N1 | 42 | 230 |  |  |  |  |  |
| CC1(C)CC(NC(=O)C(=O)Nc2ccc(F)cc2)CC(C)(C)N1 | 81 | 320 | 61 | > 100 |  |  |  |
| CC1(C)CC(NC(=O)C(=O)Nc2ccc(Br)cc2)CC(C)(C)N1 | 9 | 150 | 4 |  | 2.2 |  |  |
| CC1(C)CC(NC(=O)C(=O)Nc2ccc(C(F)(F)F)cc2)CC(C)(C)N1 | 27 | 72 |  |  |  |  |  |
| CC1(C)CC(NC(=O)C(=O)Nc2ccccc2)CC(C)(C)N1 | > 100 | 350 | > 100 | > 100 |  | 81 | inactive |
| CC1(C)CC(NC(=O)C(=O)Nc2ccc(Cl)cc2)CC(C)(C)N1 | 10 | 170 | 8 | > 30 |  | 5 | Active |
| Cc1ccc(NC(=O)C(=O)NC2CC(C)(C)NC(C)(C)C2)cc1 | 41 |  | 23 | 51 |  | 16 | Active |
